Results published in ChEMBL document CHEMBL4316598, “Synthesis, antiproliferative and apoptosis induction potential activities of novel bis(indolyl)hydrazide-hydrazone derivatives” (Bioorg Med Chem, 2019).
pIC50: −log10 of the molar value. The source made the active and inactive calls. No cut-off for these calls is given here.

Key:
[1] = test system: MDA-MB-231; assay: Cytotoxicity against human MDA-MB-231 cells assessed as reduction in cell viability after 4 hrs by MTT assay; assay type: functional, cell-based
How it was run: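 MTT: 10,000–20,000 cells/well attached for 16 h, then washed twice with serum-free RPMI. Treated with 1–200 µM for 4 h, 3 parallel runs per concentration. MTT added for 2 h; medium partly removed and isopropanol added. A590 read. Viability = (A treated − A doxorubicin)/(A medium − A doxorubicin)×100. Mean of three experiments, triplicate wells each.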

[2] = (§1) Cytotoxicity against human SW680 cells assessed as reduction in cell viability after 4 hrs by MTT assay; assay type: functional, cell-based
[3] = species on record: Homo sapiens; assay: as §1; assay type: functional, cell-based
[4] = test system: FaDu; assay: Cytotoxicity against human FADU cells assessed as reduction in cell viability after 4 hrs by MTT assay; assay type: functional, cell-based
[5] = test system: SCC-25; assay: Cytotoxicity against human SCC25 cells assessed as reduction in cell viability after 4 hrs by MTT assay; assay type: functional, cell-based
[6] = test system: Detroit 562; assay: Cytotoxicity against human Detroit 562 cells assessed as reduction in cell viability after 4 hrs by MTT assay; assay type: functional, cell-based
[7] = test system: MCF7; assay: Induction of ROS generation in human MCF7 cells at 5 uM after 8 hrs by DCFH-DA staining-based fluorescence spectrophotometric analysis relative to control; assay type: functional
How it was run: (§2)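 DCFH-DA ROS: HeLa or MCF-7 cells at 2×10^6/well cultured 12 h, treated 4 or 8 h; t-BHP (10 μM) is the positive control. DCFH-DA 10 μM added for 10 min at 37 °C, cells washed twice with PBS. Fluorescence read at ex 485/em 520 nm. For the NAC arm, NAC (5 mM) is added to the medium before treatment.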

[8] = test system: HeLa; assay: Induction of ROS generation in human HeLa cells at 5 uM after 4 to 8 hrs in presence of NAC by DCFH-DA staining-based fluorescence spectrophotometric analysis; assay type: functional, cell-based; how it was run: as §2
[9] = test system: HeLa; assay: Induction of nitric oxide production in human HeLa cells at 1 uM measured over 8 hrs by Griess reaction based assay relative to control; assay type: functional
How it was run: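 Cells were plated at 2×10⁶ cells/well in 24-well plates for 12 h, then treated at 1, 5 and 10 µM for 8 h at 37 °C. Culture supernatant was mixed with Griess reagent (0.002% N-1-naphthylethylenediamine, 0.5% sulfanilic acid, 14% glacial acetic acid). Nitric oxide was quantified by absorbance at 550 nm.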

[10] = species on record: Homo sapiens; assay: Inhibition of PKA phosphorylation (unknown origin) at 50 uM after 5 to 60 mins by bioluminescence assay relative to control
How it was run: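 Kinase activity measured with compound at 1, 5, 10 and 50 μM, using a Kinase Reaction Rate Kit. Phosphorylation was followed by bioluminescent monitoring of ATP consumption, with light read at 5 min and 1 h. Staurosporine served as positive control. Data given as % kinase inhibition (% of control activity), from two separate experiments.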

[11] = target: T1, Tyrosine-protein phosphatase non-receptor type 1 (Homo sapiens) (UniProt P18031); assay: Inhibition of recombinant human PTP1B using 6,8-difluoro-4-methylumbelliferyl phosphate fluorogenic substrate measured over 30 mins by fluorescence assay
T1 sequence (whole entry): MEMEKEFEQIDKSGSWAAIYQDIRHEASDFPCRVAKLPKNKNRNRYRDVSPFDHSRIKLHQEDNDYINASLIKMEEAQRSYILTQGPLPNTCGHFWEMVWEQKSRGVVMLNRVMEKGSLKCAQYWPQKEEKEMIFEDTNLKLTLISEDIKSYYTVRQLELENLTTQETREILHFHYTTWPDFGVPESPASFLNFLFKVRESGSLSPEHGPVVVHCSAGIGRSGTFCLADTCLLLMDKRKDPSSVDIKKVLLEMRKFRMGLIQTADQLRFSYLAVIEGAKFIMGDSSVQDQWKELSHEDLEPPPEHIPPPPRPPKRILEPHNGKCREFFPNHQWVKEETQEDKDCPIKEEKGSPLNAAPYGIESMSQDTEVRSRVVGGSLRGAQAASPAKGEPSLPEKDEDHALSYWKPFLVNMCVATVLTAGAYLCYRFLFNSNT
How it was run: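 Recombinant human PTP1B, 1.56 ng/well, in buffer of 25 mM HEPES, 50 mM NaCl, 2.5 mM EDTA, DTT and 0.01 mg/mL human albumin. Preincubated with compound for 30 min in the dark, then DiFMUP added (25 μL of 10 μM solution). Fluorescence read after 10 min (ex 360/em 465 nm). Triplicates; % inhibition relative to PTP inhibitor IV (0.16 mM) and buffer controls.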

[12] = test system: MCF7; assay: Effect on mitochondrial membrane potential in human MCF7 cells assessed as shift change at 5 uM measured over 4 hrs by Rhodamine 123 dye-based fluorescence assay; assay type: functional, cell-based
How it was run: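 Mitochondrial potential: HeLa or MCF-7 cells treated with 5 µM (final) for 1, 2, 4 and 8 h. Rhodamine 123 added, cells incubated 30 min at 37 °C, washed with PBS, and analysed by flow cytometry. Fluorescence histogram shift is compared with control.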

[13] = test system: HeLa; assay: Induction of caspase-dependent apoptosis in human HeLa cells assessed as activation of caspase-8 at 1 to 3 uM after 24 hrs by Western blot analysis; assay type: functional, cell-based
How it was run: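 Cells were treated at 1, 3 and 5 µM for 24 h at 37 °C. Lysis was in ice-cold Triton X-100 buffer with protease and phosphatase inhibitors; nuclear proteins were extracted separately. Protein was quantified by BCA. Lysates were separated by electrophoresis, transferred to nitrocellulose and blocked in non-fat milk for 1 h. Primary antibody was applied overnight at 4 °C and secondary for 1 h at 28 °C. Detection was by enhanced chemiluminescence.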

[14] = target: T2, c-Jun N-terminal kinase, JNK (Homo sapiens) (UniProt P45983+P53779+P45984); assay: Activation of JNK phosphorylation in human MCF7 cells assessed as increase in ratio of phosphorylated JNK to total JNK level at 5 uM by ELISA; assay type: cell-based
How it was run: (§3)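 Cell-based ELISA: HeLa or MCF-7 cells (20×10^3/well) grown overnight at 37 °C, 5% CO2, treated with 5 μM, then fixed and blocked. Probed with rabbit anti-total and anti-phospho P38, JNK or ERK1/2 (1:100), then HRP anti-rabbit IgG. Result is the phospho/total ratio; inhibitor arms use […], […] or SP600125. n=3.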

[15] = target: T2, c-Jun N-terminal kinase, JNK (Homo sapiens); assay: Activation of JNK phosphorylation in human HeLa cells assessed as increase in ratio of phosphorylated JNK to total JNK level at 5 uM by ELISA; assay type: cell-based; how it was run: as §3
[16] = target: Mitogen-activated protein kinase; ERK1/ERK2 (Homo sapiens) (UniProt P27361+P28482); assay: Activation of ERK1/2 phosphorylation in human HeLa cells assessed as increase in ratio of phosphorylated ERK1/2 to total ERK1/2 level at 5 uM in presence of ERK1/2 inhibitor PD98059 by ELISA; assay type: cell-based; how it was run: as §3
Mitogen-activated protein kinase; ERK1/ERK2 (Homo sapiens), sequence (P27361 whole entry, looked up): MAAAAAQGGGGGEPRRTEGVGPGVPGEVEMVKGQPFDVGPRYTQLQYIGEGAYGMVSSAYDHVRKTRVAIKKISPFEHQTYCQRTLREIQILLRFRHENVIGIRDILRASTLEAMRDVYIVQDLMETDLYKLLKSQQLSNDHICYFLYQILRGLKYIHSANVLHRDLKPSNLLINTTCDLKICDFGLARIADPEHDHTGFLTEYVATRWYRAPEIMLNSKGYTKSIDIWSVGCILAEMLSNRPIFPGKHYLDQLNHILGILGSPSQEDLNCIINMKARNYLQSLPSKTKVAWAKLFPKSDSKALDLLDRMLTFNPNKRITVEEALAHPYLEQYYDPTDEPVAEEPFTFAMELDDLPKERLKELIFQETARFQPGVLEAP
Mitogen-activated protein kinase; ERK1/ERK2 (Homo sapiens), sequence (P28482 whole entry, looked up): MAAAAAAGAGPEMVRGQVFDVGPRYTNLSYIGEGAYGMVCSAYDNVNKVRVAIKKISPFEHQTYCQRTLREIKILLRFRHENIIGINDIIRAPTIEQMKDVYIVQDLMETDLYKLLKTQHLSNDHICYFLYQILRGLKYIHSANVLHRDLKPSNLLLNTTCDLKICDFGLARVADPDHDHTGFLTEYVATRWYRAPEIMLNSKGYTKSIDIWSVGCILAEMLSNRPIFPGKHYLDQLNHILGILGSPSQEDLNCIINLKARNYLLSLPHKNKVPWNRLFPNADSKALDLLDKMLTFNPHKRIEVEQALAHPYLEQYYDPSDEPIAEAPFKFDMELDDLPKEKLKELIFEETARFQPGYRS

inhibition [10]: 45%
inhibition [11]: Dose-dependent effect
Activity [14]: Active
Activity [15]: Active
Activity [16]: inactive
Structure (SMILES): Cn1cc(/C=N\NC(=O)c2cn(C)c3ccc(Br)cc23)c2ccccc21
Activity [1]: Dose-dependent effect
pIC50 ([1]; MDA-MB-231, 4 h): 5.26
pIC50 [2]: 5.56
Activity [3]: Dose-dependent effect
Activity [4]: Dose-dependent effect
pIC50 [4]: 5.02
Activity [5]: Dose-dependent effect
pIC50 ([5]; SCC-25, 4 h): 4.99
Activity [6]: Dose-dependent effect
pIC50 ([6]; Detroit 562, 4 h): 4.64
Activity [7]: 48.3%
Activity [8]: inactive
Activity [9]: 29.8%
Activity [12]: Active
Activity [13]: inactive
